The source of these data is ChEMBL document CHEMBL1156469 (2007).

Calls of active or inactive are those of the source. The calls are words filed in the database; no cut-off is given here.

The subject of one assay is Rattus norvegicus. Briefly: Antiapoptotic activity against osteoblasts in ovariectomized Wistar rat at 10 mg/kg after 10 weeks. In kind it is functional, organism-based. On the set-up: dose 10 mg/kg. Put shortly:
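After 10 weeks, lumbar vertebrae were removed. Apoptotic osteoblasts were detected by TUNEL staining (Klenow FragEL) in undecalcified, plastic-embedded sections. Values are means ± S.D.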

Assay [1] relates to MC3T3-E1. The assay can be described thus: Induction of ER association with BMP2 promoter in mouse MC3T3-E1 cells at 1 uM by ChiP assay. The assay is classed as functional, cell-based. In a few lines:
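MC3T3-E1 cells ± 1 μm, formaldehyde-fixed; ChIP with transcription factor antibodies and protein G magnetic beads; BMP-2 promoter quantified by real-time PCR (45 cycles); ratio of IP to input Ct values.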

For assay [2], the system named is Osteoblast. Briefly: Effect on bone morphogenetic protein receptor 1B gene expression in rat primary osteoblast cells assessed as expression ratio of treated to untreated control by microarray analysis. The assay is classed as functional.
Assay [3] has as its target Forkhead box protein O3 (Homo sapiens) (UniProt O43524). The assay can be described thus: Reversal of induction of FOXO3a activity in human MDA-MB-231 cells transfected with FOXO3a-specific small interfering RNA. The assay is classed as cell-based.
Assay [4] deals with Osteoblast. Briefly: Effect on scavenger receptor B2 gene expression in rat primary osteoblast cells assessed as expression ratio of treated to untreated control by microarray analysis. The assay is classed as functional. Put shortly:
(§1)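 Resveratrol-treated and vehicle-treated primary osteoblasts were profiled on a mouse osteogenesis-focused cDNA array (GEArray Q series) built to track gene expression during osteogenic differentiation. Each gene's signal in treated cells was expressed as a ratio to untreated control.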

The test system of assay [5] is Osteoblast. The assay can be described thus: Increase in BMP2 mRNA levels in rat primary osteoblast cells at 1 uM by RT-PCR method. The assay is classed as functional, cell-based. In a few lines: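 Cells treated with 1 μm for 48 h; BMP-2 mRNA measured by quantitative real-time RT-PCR (SYBR Green, 0.5 μm each primer, 4 mm MgCl2, fluorescence read at 82 °C) and normalized.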

In assay [6] the test system is MC3T3-E1. Briefly: Reversal of increase in ER.DNA complex in mouse MC3T3-E1 cells at 1 uM by RT-PCR in presence of PP2. In kind it is functional, cell-based. In a few lines:
(§2)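 BMP-2 promoter quantified by real-time PCR (45 cycles, 61 °C anneal), reported as IP-to-input Ct ratio. DN-Src by 3 μg vector, PP2 at 10 μM; ICI182780 and tamoxifen at indicated concentrations.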

A further assay relates to MCF7. Briefly: Reduction in anchorage-independent colony formation of human MCF7 cells at 1 uM by soft agar colony forming assay. In kind it is functional, cell-based. Put shortly:
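Seeded in 0.35% noble agar in DMEM/10% FBS over a 0.7% agar bed. Colonies of at least 50 μm counted after 3 weeks under a dissecting microscope, six replicates per treatment. Three separate experiments.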

The subject of assay [7] is Osteoblast. The assay can be described thus: Increase in osteocalcin levels in rat primary osteoblast cells at 1 uM after 72 hrs by ELISA. The assay is classed as functional, cell-based. In a few lines: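 Cells treated with 1 μm for 72 h; osteocalcin or osteopontin in culture medium by sandwich ELISA, HRP-streptavidin/TMB, 450 nm; percent change versus untreated control.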
A general note: An ELISA detects its analyte on a solid surface through an enzyme-linked reagent.

The test system of assay [8] is Osteoblast. The assay can be described thus: Increase in BMP2 levels in rat primary osteoblast cells at 1 uM after 48 hrs by ELISA. In kind it is functional, cell-based. Put shortly:
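Culture medium collected after 48 h treatment at indicated concentrations; BMP-2 sandwich ELISA, 2 h room temperature incubation, HRP-streptavidin with TMB, absorbance at 450 nm; expressed as percent change versus untreated control.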

Assay [9] deals with MC3T3-E1. The assay can be described thus: Reversal of induction in ER.DNA complex in mouse MC3T3-E1 cells at 1 uM by RT-PCR in presence of ICI-182780. The assay is classed as functional, cell-based. In a few lines:
as §2

A further assay concerns MDA-MB-231. Briefly: Antiproliferative activity against human MDA-MB-231 cells at 1 uM by flow cytometry. In kind it is functional, cell-based. In a few lines:
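Proliferation was measured by DNA flow cytometry. Incubations were run in triplicate across three separate experiments, and values are means ± S.D.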
(A flow cytometer gives signals particle by particle.)

The test system of assay [10] is MC3T3-E1. Briefly: Increase in osteocalcin mRNA levels in mouse MC3T3-E1 cells at 1 uM after 72 hrs by RT-PCR. In kind it is functional, cell-based. Put shortly: (§3)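 Cells treated with 1 μm for 72 h; osteocalcin and osteopontin mRNA by RT-PCR, 30 cycles (95/52/72 °C, 1 min each), ethidium bromide–stained agarose gels; repeated at least twice from at least two cDNA preparations.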

Assay [11] is described as follows: Reversal of increase in pBMP2 expression in mouse MC3T3-E1 cells at 1 uM by luciferase method in presence of PP2. The assay is classed as functional, cell-based. Put shortly: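 BMP-2 promoter activity measured by dual-luciferase assay and expressed relative to the untreated vector control.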
For assay [12], the system named is Osteoblast. Briefly: Effect on bone morphogenetic protein 1 gene expression in rat primary osteoblast cells assessed as expression ratio of treated to untreated control by microarray analysis. In kind it is functional.
Assay [13] relates to MC3T3-E1. Briefly: Increase in osteopontin mRNA levels in mouse MC3T3-E1 cells at 1 uM after 72 hrs by RT-PCR. The assay is classed as functional, cell-based. In a few lines:
as §3

A short description of assay [14]: Reversal of induction of BMP2 expression in mouse MC3T3-E1 cells at 1 uM by Western blot in presence of ICI-182780. The assay is classed as functional, cell-based.
The target of assay [15] is Alkaline phosphatase (Rattus norvegicus) (UniProt Q9JKS8). Briefly: Inhibition of induction of ALP activity in rat primary osteoblast cells at 1 uM after 48 hrs in presence of BMP2-specific neutralizing antibody. The assay is classed as cell-based.
Assay [16] is described as follows: Reversal of induction in nuclear translocation of ERalpha in mouse MC3T3-E1 cells transfected with dominant-negative mutant Src expression vector at 1 uM. In kind it is functional, cell-based. Put shortly:
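Src phosphorylation, ERα nuclear translocation and BMP-2 protein analysed by Western blot with ECL detection. Three independent experiments.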

Assay [17] deals with Alkaline phosphatase, germ cell type (Homo sapiens) (UniProt P10696). The assay can be described thus: Increase in ALP activity in human MG63 cells at 0.1 to 10 uM after 7 days. The assay is classed as cell-based. The note with it: MG-63.
The test system of assay [18] is Osteoblast. The assay can be described thus: Effect on procollagen 14alpha 1 gene expression in rat primary osteoblast cells assessed as expression ratio of treated to untreated control by microarray analysis. In kind it is functional. In a few lines:
as §1

The target in assay [19] is Proto-oncogene tyrosine-protein kinase Src (Mus musculus) (UniProt P05480). The assay can be described thus: Increase in Src kinase phosphorylation in mouse MC3T3-E1 cells at 1 uM. In kind it is cell-based. In a few lines: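 MC3T3-E1 cells, with or without DN-Src vector (3 μg) or PP2 (10 μm), treated ± 1 μm; Src phosphorylation by Western blot; three independent experiments.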
Chain of Proto-oncogene tyrosine-protein kinase Src (Mus musculus) (P05480 2-535 limits assumed): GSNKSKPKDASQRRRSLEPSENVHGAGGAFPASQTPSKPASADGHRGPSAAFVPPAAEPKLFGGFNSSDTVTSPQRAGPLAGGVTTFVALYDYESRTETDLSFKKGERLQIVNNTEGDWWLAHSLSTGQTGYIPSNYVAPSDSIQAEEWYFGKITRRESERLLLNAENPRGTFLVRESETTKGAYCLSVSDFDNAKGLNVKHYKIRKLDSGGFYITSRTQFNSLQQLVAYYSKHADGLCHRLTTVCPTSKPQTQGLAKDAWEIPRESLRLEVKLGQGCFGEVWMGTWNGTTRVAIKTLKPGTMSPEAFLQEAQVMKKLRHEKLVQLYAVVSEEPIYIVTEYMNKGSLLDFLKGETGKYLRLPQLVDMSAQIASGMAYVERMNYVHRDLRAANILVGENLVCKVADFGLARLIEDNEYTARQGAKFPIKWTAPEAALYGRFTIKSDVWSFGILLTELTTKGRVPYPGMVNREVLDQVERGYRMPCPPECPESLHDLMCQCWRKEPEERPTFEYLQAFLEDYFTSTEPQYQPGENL

Chain of Alkaline phosphatase, germ cell type (Homo sapiens) (P10696 20-503 limits assumed): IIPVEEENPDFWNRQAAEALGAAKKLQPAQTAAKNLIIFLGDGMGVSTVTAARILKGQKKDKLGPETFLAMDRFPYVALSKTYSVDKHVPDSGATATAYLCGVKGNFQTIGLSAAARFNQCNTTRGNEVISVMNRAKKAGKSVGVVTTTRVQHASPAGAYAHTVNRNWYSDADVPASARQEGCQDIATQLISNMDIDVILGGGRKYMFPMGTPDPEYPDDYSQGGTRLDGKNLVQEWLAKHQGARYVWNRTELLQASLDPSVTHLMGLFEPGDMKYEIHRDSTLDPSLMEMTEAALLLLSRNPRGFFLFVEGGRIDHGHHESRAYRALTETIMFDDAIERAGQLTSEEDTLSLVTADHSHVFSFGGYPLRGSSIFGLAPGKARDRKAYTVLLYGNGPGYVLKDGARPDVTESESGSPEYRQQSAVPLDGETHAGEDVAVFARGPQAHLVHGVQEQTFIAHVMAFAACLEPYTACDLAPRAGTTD
Chain of Forkhead box protein O3 (Homo sapiens) (O43524 whole entry): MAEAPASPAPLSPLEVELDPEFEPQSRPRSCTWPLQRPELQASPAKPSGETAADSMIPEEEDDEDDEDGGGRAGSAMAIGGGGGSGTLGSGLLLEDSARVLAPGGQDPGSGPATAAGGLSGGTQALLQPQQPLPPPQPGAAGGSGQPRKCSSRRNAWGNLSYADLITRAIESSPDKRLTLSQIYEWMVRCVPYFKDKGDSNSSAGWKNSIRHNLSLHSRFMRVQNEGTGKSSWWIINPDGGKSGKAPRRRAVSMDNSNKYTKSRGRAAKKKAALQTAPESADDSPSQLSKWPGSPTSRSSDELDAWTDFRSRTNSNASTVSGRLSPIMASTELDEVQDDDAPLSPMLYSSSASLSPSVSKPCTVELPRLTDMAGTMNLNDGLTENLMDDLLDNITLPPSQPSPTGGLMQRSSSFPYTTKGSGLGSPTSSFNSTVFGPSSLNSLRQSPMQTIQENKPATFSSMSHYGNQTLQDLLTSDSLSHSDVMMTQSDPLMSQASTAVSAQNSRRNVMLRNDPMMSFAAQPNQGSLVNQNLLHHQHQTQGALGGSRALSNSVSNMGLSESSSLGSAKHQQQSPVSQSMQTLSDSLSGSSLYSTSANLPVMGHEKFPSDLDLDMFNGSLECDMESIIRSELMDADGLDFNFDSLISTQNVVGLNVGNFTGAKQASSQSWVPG
Chain of Alkaline phosphatase (Rattus norvegicus) (Q9JKS8 as listed by the source): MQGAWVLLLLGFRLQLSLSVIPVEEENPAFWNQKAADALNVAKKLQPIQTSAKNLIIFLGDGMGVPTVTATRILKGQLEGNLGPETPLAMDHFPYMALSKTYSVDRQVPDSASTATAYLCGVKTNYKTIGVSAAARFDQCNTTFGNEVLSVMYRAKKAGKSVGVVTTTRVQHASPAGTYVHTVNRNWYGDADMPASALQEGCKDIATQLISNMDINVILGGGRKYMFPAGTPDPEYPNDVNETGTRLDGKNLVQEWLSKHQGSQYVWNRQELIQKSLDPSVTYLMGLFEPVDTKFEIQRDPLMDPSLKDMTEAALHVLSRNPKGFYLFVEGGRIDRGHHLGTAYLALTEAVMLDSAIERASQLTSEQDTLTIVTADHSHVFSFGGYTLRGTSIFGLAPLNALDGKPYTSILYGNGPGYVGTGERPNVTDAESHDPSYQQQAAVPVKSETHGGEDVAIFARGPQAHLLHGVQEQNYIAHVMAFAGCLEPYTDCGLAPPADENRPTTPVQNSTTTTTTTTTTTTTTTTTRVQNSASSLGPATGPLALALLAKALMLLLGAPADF

Regarding `Oc1ccc(/C=C/c2cc(O)cc(O)c2)cc1` [RESVERATROL], the result (with Rattus norvegicus; with MC3T3-E1 [1]; in assay [3]; in the assay on Osteoblast [5]; in the assay with MC3T3-E1 [6]; with MCF7) was Active. For the same compound, the result (in the assay with Osteoblast [7]; with MDA-MB-231; with MC3T3-E1 [10]; in assay [11]; in the assay on MC3T3-E1 [13]; in [14]) was Active. Besides, the result in assay [15], in [16], in [17] and in [19] was Active. In addition, the Ratio is recorded as 2.63 with Osteoblast [2], 0.65 with Osteoblast [4], 1.5 with Osteoblast [12] and 3.76 in the assay with Osteoblast [18]. The Activity result with Osteoblast [8] and in the assay with MC3T3-E1 [9] was “Dose-dependent effect” throughout.
